Measurements collected from several papers.
Lines come from different studies, so protocols differ.
MPO: Myeloperoxidase (MPO, Homo sapiens, UniProt P05164)
HTR1F: 5-hydroxytryptamine receptor 1F (HTR1F, Homo sapiens, UniProt P30939)
DUOX2: DUOX2 (Homo sapiens, UniProt Q9NRD8)

CCCC(=O)NCCCN1CCc2c([nH]c3ccc(Cl)cc23)C1
IC50 (Sodium-dependent noradrenaline transporter (SLC6A2, Homo sapiens, UniProt P23975); transporter uptake, inhibitor): 250 µM

Nc1ncnc2c1ncn2[C@@H]1O[C@H](COP(=O)(O)OP(=O)(O)OP(=O)(O)OP(=O)(O)OP(=O)(O)OC[C@H]2O[C@@H](n3cnc4c(N)ncnc43)[C@H](O)[C@@H]2O)[C@@H](O)[C@H]1O
Kd (adk (Escherichia coli, UniProt P69441); binding, ITC): 0.2 µM

CC(C)CCC[C@@H](C)[C@H]1CC[C@H]2[C@@H]3CC[C@H]4C[C@H](N)CC[C@]4(C)[C@H]3CC[C@]12C
IC50 (Phosphatidylinositol 3,4,5-trisphosphate 5-phosphatase 1 (INPP5D, Homo sapiens, UniProt Q92835); enzyme activity, inhibitor, absorbance; pH 7.4): 22.4 µM

CC(=O)c1cccc(NC(=O)c2cc3c(cc2[N+](=O)[O-])OCO3)c1
IC50 (MPO; enzyme activity, inhibitor): 10 µM

O=c1oc2cc(O)ccc2c2ccc(O)cc12
Kd (Glutaminase kidney isoform, mitochondrial (GLS, Homo sapiens, UniProt O94925); binding, SPR): 0.000266 µM

CN(C)CCOC1=Cc2ccccc2Sc2ccc(Cl)cc21
EC50 (HTR1F; G protein activation, agonist, BRET): 1.82 µM

C[C@H]1COC2=C1C(=O)C(=O)c1c2ccc2c1CCCC2(C)C
IC50 (DUOX2; enzyme activity, inhibitor; cell membranes): 2.1 µM

C[C@@H]1CN(C(=O)[C@@H]2CN(C(C)(C)C)C[C@H]2c2ccc(F)cc2F)C[C@H](C)[C@@]1(O)c1ccccc1
Ki (Melanocortin receptor 4 (MC4R, Homo sapiens, UniProt P32245); ligand displacement, radioligand): 0.199 µM

CCOc1ccccc1OCCN[C@H](C)Cc1ccc(OC)c(S(N)(=O)=O)c1
IC50 (Anoctamin-1 (Ano1, Mus musculus, UniProt Q8BHY3); ion current, inhibitor, patch clamp): 7.22 µM

O=c1oc(-c2cccnc2)nc2ccccc12
IC50 (Plasma kallikrein (KLKB1, Homo sapiens, UniProt P03952); enzyme activity, inhibitor, absorbance): > 50 µM

COc1ccc(CNC(=O)c2cc3c(cc2[N+](=O)[O-])OCO3)cc1
IC50 (MPO; enzyme activity, inhibitor): 4.5 µM

Cc1coc2c1C(=O)C(=O)c1c-2ccc2c1CCCC2(C)CO (stereo not shown)
IC50 (DUOX2; enzyme activity, inhibitor; cell membranes): 8.9 µM

CN1CCN2c3ccccc3Cc3ccccc3C2C1 (stereo not shown)
EC50 (HTR1F; G protein activation, agonist, BRET): 0.0475 µM
